In PMC5110367 (Nature chemical biology, 2016):
Where a chain is given by its changes, count along the chain named. Like-named read-outs stand apart in the source and are kept apart here.

Assays:
[1] = tested on: PPRE-driven luciferase activity; assay: PPRE-luciferase assay in Ppara-null astrocytes transduced with empty vector; assay type: cell-based, mouse; settings: 4 h
Method in brief: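 Ppara-null astrocytes came from mixed glial cultures of 7-d-old pups. They were transduced 48 h with empty-vector lentivirions and transfected with tk-PPREx3-Luc reporter. After 24 h they were treated with different doses of test compound for 4 h, then luciferase activity was read. Values are mean ± SD of three independent experiments.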

PPARγ = target: T1, PPARγ (Mus musculus, UniProt P37238); assay: GW9662 against rosiglitazone-stimulated PPRE-luciferase in Pparb-null astrocytes; assay type: cell-based; settings: GW9662 30 min before rosiglitazone
T1 sequence (P37238 1-505): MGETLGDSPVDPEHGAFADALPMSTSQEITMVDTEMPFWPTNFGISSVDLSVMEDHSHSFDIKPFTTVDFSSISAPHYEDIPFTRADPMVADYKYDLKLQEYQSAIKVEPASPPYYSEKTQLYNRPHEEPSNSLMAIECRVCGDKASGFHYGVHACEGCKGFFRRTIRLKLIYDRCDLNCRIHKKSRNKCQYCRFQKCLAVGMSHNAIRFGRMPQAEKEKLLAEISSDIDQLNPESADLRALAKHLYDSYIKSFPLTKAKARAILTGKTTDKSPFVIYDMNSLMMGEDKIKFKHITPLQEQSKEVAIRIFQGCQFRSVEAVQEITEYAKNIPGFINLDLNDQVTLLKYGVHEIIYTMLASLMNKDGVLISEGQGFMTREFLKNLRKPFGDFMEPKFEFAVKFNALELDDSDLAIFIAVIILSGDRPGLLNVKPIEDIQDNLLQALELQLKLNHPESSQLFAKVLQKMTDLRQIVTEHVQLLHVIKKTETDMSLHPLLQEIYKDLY

FL-Ppara = target: T2, FL-Ppara (Mus musculus, UniProt P23204); assay type: cell-based
T2 sequence (P23204 1-468): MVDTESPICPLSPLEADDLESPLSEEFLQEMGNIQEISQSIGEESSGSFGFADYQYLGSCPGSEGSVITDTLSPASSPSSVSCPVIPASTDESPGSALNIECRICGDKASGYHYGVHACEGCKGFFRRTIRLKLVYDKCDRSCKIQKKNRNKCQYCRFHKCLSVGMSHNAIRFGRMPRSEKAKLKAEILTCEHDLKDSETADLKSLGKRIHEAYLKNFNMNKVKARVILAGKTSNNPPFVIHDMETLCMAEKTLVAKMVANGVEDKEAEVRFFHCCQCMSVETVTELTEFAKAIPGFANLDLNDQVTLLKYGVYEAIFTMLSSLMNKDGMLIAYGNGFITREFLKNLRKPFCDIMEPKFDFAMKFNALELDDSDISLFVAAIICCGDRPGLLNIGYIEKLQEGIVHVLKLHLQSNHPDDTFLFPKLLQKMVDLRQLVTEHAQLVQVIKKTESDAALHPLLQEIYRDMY

Y314D-Ppara = target: T3, Y314D-Ppara (Mus musculus, UniProt P23204, Y314D); assay type: cell-based
T3 sequence (P23204 1-468 Y314D): T2 sequence (P23204 1-468) with Y314D

Y464D-Ppara = target: T4, Y464D-Ppara (Mus musculus, UniProt P23204, Y464D); assay type: cell-based
T4 sequence (P23204 1-468 Y464D): T2 sequence (P23204 1-468) with Y464D

Y314D/Y464D-Ppara = target: T5, Y314D/Y464D-Ppara (Mus musculus, UniProt P23204, Y314D/Y464D); assay type: cell-based
T5 sequence (P23204 1-468 Y314D/Y464D): T2 sequence (P23204 1-468) with Y314D, Y464D

[2] = tested on: Ppara-null hippocampal neurons; assay: Dendritic spine density; assay type: cell-based, mouse; settings: Ppara-null neurons transduced with lenti-FL-Ppara or lenti-Y464D-Ppara
Method in brief: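 Ppara-null hippocampal neurons were taken from E18 fetuses and treated with 10 μM AraC to remove glia. They were differentiated 9–10 days, then transduced 48 h with lentivirions carrying GFP (vector), FL-Ppara or Y464D-Ppara. Neurons then received vehicle (DMSO) or test compound for 24 h. They were stained with Dylight-554-phalloidin, and spine density was scored by fluorescence microscopy.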

SMILES: CC(C)OC(=O)C(C)(C)Oc1ccc(C(=O)c2ccc(Cl)cc2)cc1 [fenofibrate]
- PPRE-driven luciferase activity [1]: unable to induce PPRE-luciferase activity

SMILES: O=C(Nc1ccccc1)c1cc([N+](=O)[O-])ccc1Cl [GW9662]
- effect on rosiglitazone-mediated PPRE-luciferase activity (PPARγ): Inhibition of rosiglitazone-mediated increase in PPRE-luciferase activity

SMILES: CCOC(=O)C(C)(C)Oc1ccc(Cl)cc1 [clofibrate, reference compound]
- PPRE-driven luciferase activity [1]: unable to induce PPRE-luciferase activity
- PPRE-luciferase reporter activity (FL-Ppara; Ppara-null astrocytes transduced with lenti-FL-Ppara, 4 h): markedly induced PPRE-luciferase activity
- PPRE-luciferase activity (Y314D-Ppara; Ppara-null astrocytes transduced with lenti-Y314D-Ppara, 4 h): no luciferase activity
- PPRE-luciferase activity (Y464D-Ppara; Ppara-null astrocytes transduced with lenti-Y464D-Ppara, 4 h): no luciferase activity
- PPRE-luciferase activity (Y314D/Y464D-Ppara; Ppara-null astrocytes transduced with lenti-Y314D/Y464D-Ppara, 4 h): no luciferase activity

SMILES: Cc1cccc(Nc2cc(Cl)nc(SCC(=O)O)n2)c1C [WY14643, reference compound]
- PPRE-driven luciferase activity [1]: unable to induce PPRE-luciferase activity
- PPRE-luciferase reporter activity (FL-Ppara): markedly induced PPRE-luciferase activity
- PPRE-luciferase activity (Y314D-Ppara): no luciferase activity
- PPRE-luciferase activity (Y464D-Ppara): no luciferase activity
- PPRE-luciferase activity (Y314D/Y464D-Ppara): no luciferase activity
- density of dendritic spines [2]: stimulated the density of spines only when Ppara-null neurons were transduced with lenti-FL-Ppara, but not lenti-Y464D-Ppara
